Results from ChEMBL document CHEMBL1129793, “Quantitative structure-activity relationships for the in vitro antimycobacterial activity of pyrazinoic acid esters” (J Med Chem, 1996).

Columns and labels:
[1] = t1/2 (min) in equine serum; type: ADME, organism-based, Equus caballus; conditions: horse
Outline: (§1)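 Ester from a 1 mg/mL stock was mixed with 5% aqueous equine serum in 0.01 M KH2PO4, pH 7.2. Aliquots were taken at 0, 5, 10, 15, 30, 60 and 120 min and quenched with an equal volume of acetonitrile, then filtered. Remaining ester was measured by isocratic reverse-phase HPLC (80% acetonitrile/20% 0.1 M sodium acetate, pH 5.0), with UV detection at 265 nm against a standard curve. Half-life is the time to 50% conversion to the acid.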

[2] = Partition coefficient (logP); type: physicochemical; conditions: octanol/water
Mycobacterium avium [3] = assay: In vitro activity against Mycobacterium avium (MAC-101); type: functional
Outline: (§2)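 Broth macrodilution MIC. Cultures were grown in modified Middlebrook 7H10 broth (agar and malachite green omitted) with 10% OADC and 0.05% Tween 80, shaken at 37 °C for 3 days, then diluted in 7H10 broth to 1 Klett unit/mL. Test agents were dissolved in water or DMSO and filter-sterilised, then serially diluted 2-fold in 7H10 broth at pH 5.8. Tubes were shaken at 37 °C for 7–10 days, with a drug-free control. MIC was the lowest concentration with no visible turbidity, expressed in mmol/L.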

[4] = tested on: Mycobacterium tuberculosis; assay: In vitro activity against Mycobacterium tuberculosis (ATCC 27294); type: functional; outline: as §2
[5] = tested on: Mycobacterium tuberculosis; assay: In vitro activity against Mycobacterium tuberculosis (ATCC 35801); type: functional; outline: as §2
[6] = tested on: Mycobacterium tuberculosis; assay: In vitro activity against Mycobacterium tuberculosis (ATCC 35828); type: functional; outline: as §2
Mycobacterium kansasii [7] = assay: In vitro activity against Mycobacterium kansasii (SWK); type: functional; outline: as §2
Mycobacterium avium [8] = assay: In vitro activity against Mycobacterium avium (ATCC49601); type: functional; outline: as §2
[9] = T1/2 in equine serum; type: ADME, organism-based, Equus caballus; conditions: horse
Outline: as §1, with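 “7.2.” for “7.2. Aliquots were taken at 0, 5, 10, 15, 30, 60 and 120 min and quenched with an equal volume of acetonitrile, then filtered.”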

Mycobacterium avium [10] = assay: In vitro activity against Mycobacterium avium (MAC-101).; type: functional; outline: as §2
Mycobacterium kansasii [11] = assay: in vitro activity against Mycobacterium kansasii (SWK).; type: functional
Outline: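 M. kansasii clinical isolate SWK was grown 3 days at 37 °C with shaking in modified Middlebrook 7H10 broth with 10% OADC and 0.05% Tween 80, then diluted. It was tested in serial 2-fold dilutions in 7H10 broth at pH 5.8, shaken at 37 °C for 7–10 days, with a drug-free control. MIC was the lowest concentration giving no visible turbidity, expressed in mmol/L.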

Mycobacterium avium [12] = assay: In vitro activity against Mycobacterium avium (ATCC 49601).; type: functional; outline: as §2

CCCCCCC(C)OC(=O)c1cnc(F)cn1 (stereo unspecified)
half-life [1]: 6.9 min | logP [2]: 3.23 | Log 1/MMIC (Mycobacterium avium [3]): 0.9 | Log 1/MMIC [4]: 2.104 | Log 1/MMIC [5]: 1.803 | Log 1/MMIC [6]: 1.803 | Log 1/MMIC (Mycobacterium kansasii [7]): 3.928 | Log 1/MMIC (Mycobacterium avium [8]): 0.599

CCCCCCOC(=O)c1cnc(F)cn1
half-life [1]: 2.8 min | logP [2]: 2.96 | Log 1/MMIC (Mycobacterium avium [3]): 0.548 | Log 1/MMIC [5]: 1.753 | Log 1/MMIC (Mycobacterium kansasii [7]): 1.452 | Log 1/MMIC (Mycobacterium avium [8]): 0.548

CCCOC(=O)c1cnc(C)cn1
half-life [1]: 124 min | logP [2]: 1.15 | Log 1/MMIC (Mycobacterium avium [3]): 0.45 | Log 1/MMIC [4]: 1.955 | Log 1/MMIC [5]: 1.654 | Log 1/MMIC (Mycobacterium kansasii [7]): 1.353 | Log 1/MMIC (Mycobacterium avium [8]): 0.45

CCCCCCCOC(=O)c1cnc(C)cn1
half-life [9]: 3.2 min | logP [2]: 3.35 | Log 1/MMIC (Mycobacterium avium [10]): 0.868 | Log 1/MMIC [4]: 2.675 | Log 1/MMIC [5]: 2.976 | Log 1/MMIC [6]: 2.373 | Log 1/MMIC (Mycobacterium kansasii [11]): 1.771 | Log 1/MMIC (Mycobacterium avium [12]): 0.868

CCC(C)OC(=O)c1cnccn1 (stereo unspecified)
half-life [1]: 41.1 min | logP [2]: 1.05 | Log 1/MMIC (Mycobacterium avium [3]): -0.152 | Log 1/MMIC [4]: 1.353 | Log 1/MMIC (Mycobacterium kansasii [7]): 1.052 | Log 1/MMIC (Mycobacterium avium [8]): -0.755

COC(=O)c1cnccn1
half-life [1]: 470 min | Log 1/MMIC (Mycobacterium avium [3]): -0.268 | Log 1/MMIC [4]: 1.237 | Log 1/MMIC [5]: 0.936 | Log 1/MMIC (Mycobacterium kansasii [7]): 0.334 | Log 1/MMIC (Mycobacterium avium [8]): -0.268

COC(=O)c1cnc(I)cn1
half-life [9]: 200 min | logP [2]: 0.91 | Log 1/MMIC (Mycobacterium avium [10]): 0.013 | Log 1/MMIC [4]: 1.218 | Log 1/MMIC [5]: 1.218 | Log 1/MMIC [6]: 1.218 | Log 1/MMIC (Mycobacterium kansasii [11]): 1.519 | Log 1/MMIC (Mycobacterium avium [12]): 0.013

CCCCCCCCC(C)OC(=O)c1cnc(Cl)cn1 (stereo unspecified)
half-life [9]: 23.7 min | logP [2]: 4.75 | Log 1/MMIC (Mycobacterium avium [10]): 0.97 | Log 1/MMIC [4]: 3.697 | Log 1/MMIC [5]: 2.776 | Log 1/MMIC [6]: 3.998 | Log 1/MMIC (Mycobacterium kansasii [11]): 3.378 | Log 1/MMIC (Mycobacterium avium [12]): 0.97

COC(=O)c1cnc(C)cn1
half-life [1]: 1200 min | logP [2]: 0.15 | Log 1/MMIC (Mycobacterium avium [3]): -0.226 | Log 1/MMIC [4]: 0.978 | Log 1/MMIC [5]: 1.279 | Log 1/MMIC [6]: 0.978 | Log 1/MMIC (Mycobacterium kansasii [7]): 0.677 | Log 1/MMIC (Mycobacterium avium [8]): -0.226

O=C(OCc1ccccc1)c1cnccn1
half-life [1]: 4.3 min | logP [2]: 1.49 | Log 1/MMIC (Mycobacterium avium [3]): 0.525 | Log 1/MMIC [6]: 2.03 | Log 1/MMIC (Mycobacterium kansasii [7]): 2.331 | Log 1/MMIC (Mycobacterium avium [8]): 0.525

CCCCCCCCCOC(=O)c1cnc(Cl)cn1
half-life [9]: 2.3 min | logP [2]: 4.98 | Log 1/MMIC (Mycobacterium avium [10]): 0.949 | Log 1/MMIC [4]: 3.977 | Log 1/MMIC [5]: 2.455 | Log 1/MMIC [6]: 3.977 | Log 1/MMIC (Mycobacterium kansasii [11]): 3.358 | Log 1/MMIC (Mycobacterium avium [12]): 1.25

COC(=O)c1cnc(F)cn1
half-life [1]: 222 min | logP [2]: 0.27 | Log 1/MMIC (Mycobacterium avium [3]): 0.387 | Log 1/MMIC [4]: 1.591 | Log 1/MMIC (Mycobacterium kansasii [7]): 1.29 | Log 1/MMIC (Mycobacterium avium [8]): 0.387

CC(C)COC(=O)c1cnccn1
half-life [1]: 207 min | logP [2]: 1.07 | Log 1/MMIC (Mycobacterium avium [3]): -0.152 | Log 1/MMIC [4]: 1.955 | Log 1/MMIC [5]: 1.654 | Log 1/MMIC [6]: 1.654 | Log 1/MMIC (Mycobacterium kansasii [7]): 1.052 | Log 1/MMIC (Mycobacterium avium [8]): -0.152

CCCCCC(CC)OC(=O)c1cnc(C)cn1 (stereo unspecified)
half-life [1]: 1 min | logP [2]: 3.72 | Log 1/MMIC (Mycobacterium avium [3]): 0.592 | Log 1/MMIC [4]: 1.194 | Log 1/MMIC [5]: 2.7 | Log 1/MMIC [6]: 1.495 | Log 1/MMIC (Mycobacterium kansasii [7]): 1.796 | Log 1/MMIC (Mycobacterium avium [8]): 0.592

COC(=O)c1cnc(OC)cn1
half-life [1]: 300 min | logP [2]: 0.74 | Log 1/MMIC (Mycobacterium avium [3]): -0.183 | Log 1/MMIC (Mycobacterium kansasii [7]): 0.42 | Log 1/MMIC (Mycobacterium avium [8]): -0.183
